Measured values as given in ChEMBL document CHEMBL1154756, “Synthesis of new chalcone derivatives containing acridinyl moiety with potential antimalarial activity” (Eur J Med Chem, 2010).
Activity calls are given as the source filed them. No cut-off for these calls is given here.

Key:
Plasmodium falciparum [1] = test: Antimalarial activity against chloroquine-resistant Plasmodium falciparum W2; format: functional, organism-based
Plasmodium falciparum [2] = test: Antimalarial activity against chloroquine-sensitive Plasmodium falciparum NF54 assessed as inhibition of schizont maturation at 2 ug/ml after 36-40 hrs relative to control; format: functional; set-up: scale not given: the % may be the effect or the level left
Procedure, shortened: (§1)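 NF-54 cultures were kept in RPMI 1640 with 25 mM HEPES, 1% bicarbonate and 0.5% ALBUMAX-II. Wells held 3% haematocrit in medium with 10% FBS, and compound was added from a 5 mg/mL DMSO stock diluted in medium. Duplicates were incubated at 37 °C in CO2 for 36–40 h. Rings, trophozoites and schizonts were counted per 100 parasites on Giemsa smears, giving % maturation inhibition versus untreated control.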

Plasmodium falciparum [3] = test: Antimalarial activity against chloroquine-sensitive Plasmodium falciparum NF54 assessed as inhibition of schizont maturation at 50 ug/ml after 36-40 hrs relative to control; format: functional; set-up: scale not given: the % may be the effect or the level left; procedure, shortened: as §1
Plasmodium falciparum [4] = test: Antimalarial activity against chloroquine-sensitive Plasmodium falciparum NF54 assessed as inhibition of schizont maturation at 10 ug/ml after 36-40 hrs relative to control; format: functional; set-up: scale not given: the % may be the effect or the level left; procedure, shortened: as §1
Plasmodium falciparum [5] = test: Antimalarial activity against chloroquine-sensitive Plasmodium falciparum NF54 assessed as inhibition of schizont maturation at 100 ug/ml after 36-40 hrs relative to control; format: functional; set-up: scale not given: the % may be the effect or the level left; procedure, shortened: as §1
Plasmodium yoelii [6] = test: Antimalarial activity against chloroquine-resistant Plasmodium yoelii N67 infected in Swiss mice (Mus musculus) assessed as suppression of parasitaemia at 50 mg/kg, intraperitoneal once daily for 4 consecutive days measured after 4 days; format: functional
Plasmodium yoelii [7] = test: Antimalarial activity against chloroquine-resistant Plasmodium yoelii N67 infected in Swiss mice (Mus musculus) assessed as mean survival time at 50 mg/kg, intraperitoneal once daily for 4 consecutive days; format: functional
Plasmodium falciparum [8] = test: Antimalarial activity against chloroquine-sensitive Plasmodium falciparum NF54 assessed as inhibition of schizont maturation at 0.4 ug/ml after 36-40 hrs relative to control; format: functional; set-up: scale not given: the % may be the effect or the level left; procedure, shortened: as §1
Plasmodium yoelii [9] = test: Antimalarial activity against chloroquine-resistant Plasmodium yoelii N67 infected in Swiss mice (Mus musculus) assessed as suppression of parasitaemia at 50 mg/kg, intraperitoneal once daily for 4 consecutive days measured after 6 days; format: functional, organism-based; set-up: dose 50 mg/kg
Plasmodium falciparum [10] = test: Antimalarial activity against chloroquine-sensitive Plasmodium falciparum NF54 assessed as inhibition of schizont maturation at 0.08 ug/ml after 36-40 hrs relative to control; format: functional; set-up: scale not given: the % may be the effect or the level left; procedure, shortened: as §1
Plasmodium falciparum [11] = test: Antimalarial activity against chloroquine-sensitive Plasmodium falciparum NF54 assessed as inhibition of schizont maturation at 0.125 ug/ml after 36-40 hrs relative to control; format: functional; set-up: scale not given: the % may be the effect or the level left
Plasmodium falciparum [12] = test: Antimalarial activity against chloroquine-sensitive Plasmodium falciparum NF54 assessed as inhibition of schizont maturation at 0.50 ug/ml after 36-40 hrs relative to control; format: functional; set-up: scale not given: the % may be the effect or the level left
Plasmodium falciparum [13] = test: Antimalarial activity against chloroquine-sensitive Plasmodium falciparum NF54 assessed as inhibition of schizont maturation at 0.25 ug/ml after 36-40 hrs relative to control; format: functional; set-up: scale not given: the % may be the effect or the level left
Plasmodium falciparum [14] = test: Antimalarial activity against chloroquine-sensitive Plasmodium falciparum NF54 assessed as inhibition of schizont maturation at 0.0625 ug/ml after 36-40 hrs relative to control; format: functional; set-up: scale not given: the % may be the effect or the level left
Plasmodium falciparum [15] = test: Antimalarial activity against chloroquine-sensitive Plasmodium falciparum NF54 assessed as inhibition of schizont maturation; format: functional; set-up: scale not given: the % may be the effect or the level left
Procedure, shortened: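 P. falciparum NF-54 was grown in RPMI 1640 with 25 mM HEPES, 1% sodium bicarbonate and 0.5% ALBUMAX-II. The assay used 3% haematocrit in medium with 10% FBS, with a DMSO stock (5 mg/mL) diluted in medium to five-fold dilutions. Duplicate wells were incubated at 37 °C in CO2 for 36–40 h, then Giemsa smears were read. MIC was the concentration fully blocking maturation to schizonts.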

SMILES	Activity (Plasmodium falciparum [2]) [%]	Activity (Plasmodium falciparum [3]) [%]	Activity (Plasmodium falciparum [4]) [%]	Activity (Plasmodium falciparum [5]) [%]	Activity (Plasmodium falciparum [8]) [%]	also measured
CC(C)=CCc1cc(/C=C/C(=O)c2ccc(O)cc2O)ccc1O [LICOAGROCHALCONE A]	–	–	–	–	–	IC50 (Plasmodium falciparum [1]): 10.3 µM
O=C(/C=C/c1ccccc1)c1ccc(Nc2c3ccccc3nc3ccccc23)cc1	42.8	100	100	100	–	–
COc1ccc(/C=C/C(=O)c2ccc(Nc3c4ccccc4nc4ccccc34)cc2)cc1	85.7	100	100	100	71.4	Activity (Plasmodium yoelii [6]): inactive; Survival (Plasmodium yoelii [7]): 10.67 days; Activity (Plasmodium yoelii [9]): inactive; Activity (Plasmodium falciparum [10]): 14.3%
Cc1cccc(/C=C/C(=O)c2ccc(Nc3c4ccccc4nc4ccccc34)cc2)c1	0	100	100	100	–	–
O=C(/C=C/c1ccccc1)c1cccc(Nc2c3ccccc3nc3ccccc23)c1	97.1	100	100	100	4.3	Activity (Plasmodium yoelii [6]): inactive; Survival (Plasmodium yoelii [7]): 15.5 days; Activity (Plasmodium yoelii [9]): inactive
CCN(CC)CCCC(C)Nc1ccnc2cc(Cl)ccc12 (stereo not given) [CHLOROQUINE]	–	–	–	–	–	Activity (Plasmodium falciparum [11]): 97.1%; Activity (Plasmodium falciparum [12]): 100%; Activity (Plasmodium falciparum [13]): 100%; Activity (Plasmodium falciparum [14]): 74.3%
COc1ccc(/C=C/C(=O)c2cccc(Nc3c4ccccc4nc4ccccc34)c2)cc1	71.4	100	100	100	7.1	Activity (Plasmodium yoelii [6]): 6.22%; Survival (Plasmodium yoelii [7]): 15.2 days; Activity (Plasmodium yoelii [9]): inactive
COc1cc(/C=C/C(=O)c2ccc(O)c(CC=C(C)C)c2O)ccc1O [CROTAORIXIN]	–	–	–	–	–	Activity (Plasmodium falciparum [15]): 100%
Cc1ccc(/C=C/C(=O)c2ccc(Nc3c4ccccc4nc4ccccc34)cc2)cc1	42.8	100	100	100	–	–
O=C(/C=C/c1ccc(Cl)cc1)c1ccc(Nc2c3ccccc3nc3ccccc23)cc1	0	100	100	100	–	–
O=C(/C=C/c1ccc(Cl)cc1)c1cccc(Nc2c3ccccc3nc3ccccc23)c1	0	100	100	100	–	–
O=C(/C=C/C=C/c1ccccc1)c1ccc(Nc2c3ccccc3nc3ccccc23)cc1	64.3	100	100	100	0	–
COc1cc(/C=C/C(=O)c2ccc(Nc3c4ccccc4nc4ccccc34)cc2)cc(OC)c1OC	57.1	100	100	100	5.7	–
O=C(/C=C/c1cccc([N+](=O)[O-])c1)c1ccc(Nc2c3ccccc3nc3ccccc23)cc1	0	100	100	100	–	–
